Assays:
A375 tumor-bearing mice = experiment: Ex vivo biodistribution study; type: in vivo, BALB/c nu/nu nude mice; conditions: 4 h p.i.
How it was run: (§1)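 Five-week-old female nude mice carried subcutaneous right-shoulder xenografts (5×10^6 cells), including xenografts from stable shRNA PD-L1-knockdown lines. At 100 mm³ tumour volume, mice received 1 nM Cy5.5-labelled test peptide i.v., with or without 1 μM unlabelled peptide (n = 3). Mice were killed at 4 h p.i. Tumour, brain, heart, lung, liver, stomach, intestine, spleen, kidney and muscle were imaged ex vivo through a Cy5.5 filter set. Average fluorescence per specimen was taken by ROI; mean ± SD.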

[1] = test system: MDA-MB-231 tumor-bearing mice; experiment: Ex vivo biodistribution study; type: in vivo, BALB/c nu/nu nude mice; conditions: 4 h p.i.
How it was run: as §1

MDA-MB-231 xenografts = experiment: In vivo NIF whole-body imaging of tumor-bearing mice; set-up: species or system BALB/c nu/nu nude mice; conditions: MDA-MB-231 xenograft, 1 nM Cy5.5-A11 i.v.
How it was run: (§2)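 Five-week-old female nude mice carried right-shoulder subcutaneous xenografts (5×10^6 cells). At 100 mm³, 1 nM Cy5.5-labelled test peptide was given i.v. (n = 3). Whole-body NIR imaging followed at 0.5, 1, 2, 3, 4, 5, 6 and 24 h p.i. with a Cy5.5 filter set, 1 s exposure, f/stop 4 and fixed illumination, in p/s/cm²/sr. Tumour-to-muscle ratio came from ROI mean intensities; mean ± SD.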

A375 xenografts = experiment: as above; set-up: species or system BALB/c nu/nu nude mice; conditions: A375 xenograft, 1 nM Cy5.5-A11 i.v.
How it was run: as §2

H460 tumor-bearing mice = experiment: Ex vivo biodistribution study; type: in vivo, BALB/c nu/nu nude mice; conditions: 4 h p.i.
How it was run: as §1

A375 cells = experiment: In vitro fluorescence imaging of Cy5.5-A11; type: cell-based; conditions: 6 h
How it was run: (§3)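 Cells (5×10^4; kept in DMEM or RPMI-1640 with 10% FBS) were plated in chamber slides and cultured 24 h. They were then exposed to 10 nM Cy5.5-labelled test peptide at 37 °C for 6 h; blocking wells also received 1 μM unlabelled peptide. After three PBS washes, cells were fixed in 4% paraformaldehyde for 20 min and DAPI-stained. Images were taken by laser confocal microscopy.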

H460 xenografts = experiment: In vivo NIF whole-body imaging of tumor-bearing mice; set-up: species or system BALB/c nu/nu nude mice; conditions: H460 xenograft, 1 nM Cy5.5-A11 i.v.
How it was run: as §2

H460 cells = experiment: In vitro fluorescence imaging of Cy5.5-A11; type: cell-based; conditions: 6 h
How it was run: as §3

MDA-MB-231 cells = experiment: In vitro fluorescence imaging of Cy5.5-A11; type: cell-based; conditions: 6 h
How it was run: as §3

PD-L1 = conditions: various cancer cells; cited from earlier work
[2] = 0.5-6 h p.i., ROI analysis, n = 3

## Cy5.5-EYVQTVKSSKG [Cy5.5-A11]
A375 tumor-bearing mice; A375, blocking group, 1 nM Cy5.5-A11 + 1 μM unlabeled A11 i.v.
  ex vivo uptake in the xenografts with excessive unlabeled A11: obviously reduced
A375 tumor-bearing mice; A375, nonblocking group, 1 nM Cy5.5-A11 i.v., ex vivo fluorescence, ROI
  ex vivo uptake of the probe in the xenografts: significant uptake
A375 tumor-bearing mice; A375 tumor-bearing mice, three groups (nonblocking, blocking, PD-L1 KD), ex vivo fluorescence, ROI
  organ uptake (biodistribution): higher in the liver and kidney than that in other organs
A375 tumor-bearing mice; PD-L1 knockdown A375, 1 nM Cy5.5-A11 i.v.
  ex vivo fluorescent signal in xenografts of cancer cells with PD-L1 knockdown: dramatically decreased
[1]; MDA-MB-231, blocking group, 1 nM Cy5.5-A11 + 1 μM unlabeled A11 i.v.
  ex vivo uptake in the xenografts with excessive unlabeled A11: obviously reduced
[1]; MDA-MB-231, nonblocking group, 1 nM Cy5.5-A11 i.v., ex vivo fluorescence, ROI
  ex vivo uptake of the probe in the xenografts: significant uptake
[1]; PD-L1 knockdown MDA-MB-231, 1 nM Cy5.5-A11 i.v.
  ex vivo fluorescent signal in xenografts of cancer cells with PD-L1 knockdown: dramatically decreased
MDA-MB-231 xenografts; [2]
  tumor-to-muscle fluorescence signal ratio: High
MDA-MB-231 xenografts; 24 h p.i.
  tumor-specific fluorescence signal at 24 h p.i.: distinctly visible
MDA-MB-231 xenografts; n = 3
  time of peak tumor-specific fluorescence signal: 2 h p.i.
A375 xenografts; [2]
  tumor-to-muscle fluorescence signal ratio: High
A375 xenografts; 24 h p.i.
  tumor-specific fluorescence signal at 24 h p.i.: distinctly visible
A375 xenografts; n = 3
  time of peak tumor-specific fluorescence signal: 2 h p.i.
H460 tumor-bearing mice; H460, blocking group, 1 nM Cy5.5-A11 + 1 μM unlabeled A11 i.v.
  ex vivo uptake in the xenografts with excessive unlabeled A11: obviously reduced
H460 tumor-bearing mice; H460, nonblocking group, 1 nM Cy5.5-A11 i.v., ex vivo fluorescence, ROI
  ex vivo uptake of the probe in the xenografts: significant uptake
H460 tumor-bearing mice; PD-L1 knockdown H460, 1 nM Cy5.5-A11 i.v.
  ex vivo fluorescent signal in xenografts of cancer cells with PD-L1 knockdown: dramatically decreased
A375 cells; A375, 10 nM Cy5.5-A11 + 1 μM unlabeled A11, 37 °C, confocal microscopy
  fluorescent signal of cells, blocking with unlabeled A11: successfully blocked
A375 cells; A375, 10 nM Cy5.5-A11, 37 °C, laser confocal microscopy, nonblocking
  fluorescent signal of cells: robust fluorescent signal
A375 cells; A375 stable PD-L1 shRNA knockdown and shNC control, 10 nM Cy5.5-A11, 37 °C, confocal microscopy
  fluorescent signal in PD-L1 knockdown versus shNC control cells: seen in shNC control cells but not PD-L1 knockdown cancer cells
H460 xenografts; [2]
  tumor-to-muscle fluorescence signal ratio: High
H460 xenografts; 24 h p.i.
  tumor-specific fluorescence signal at 24 h p.i.: distinctly visible
H460 xenografts; n = 3
  time of peak tumor-specific fluorescence signal: 2 h p.i.
H460 cells; H460, 10 nM Cy5.5-A11 + 1 μM unlabeled A11, 37 °C, confocal microscopy
  fluorescent signal of cells, blocking with unlabeled A11: successfully blocked
H460 cells; H460, 10 nM Cy5.5-A11, 37 °C, laser confocal microscopy, nonblocking
  fluorescent signal of cells: robust fluorescent signal
H460 cells; H460 stable PD-L1 shRNA knockdown and shNC control, 10 nM Cy5.5-A11, 37 °C, confocal microscopy
  fluorescent signal in PD-L1 knockdown versus shNC control cells: seen in shNC control cells but not PD-L1 knockdown cancer cells
MDA-MB-231 cells; MDA-MB-231, 10 nM Cy5.5-A11 + 1 μM unlabeled A11, 37 °C, confocal microscopy
  fluorescent signal of cells, blocking with unlabeled A11: successfully blocked
MDA-MB-231 cells; MDA-MB-231, 10 nM Cy5.5-A11, 37 °C, laser confocal microscopy, nonblocking
  fluorescent signal of cells: robust fluorescent signal
MDA-MB-231 cells; MDA-MB-231 stable PD-L1 shRNA knockdown and shNC control, 10 nM Cy5.5-A11, 37 °C, confocal microscopy
  fluorescent signal in PD-L1 knockdown versus shNC control cells: seen in shNC control cells but not PD-L1 knockdown cancer cells

## EYVQTVKSSKG [A11]
PD-L1
  action on PD-L1: binds and degrades PD-L1

Source: paper PMC11525735 (ACS Omega, 2024)
